From PubChem
M1 antagonist – antagonists of rat M1 muscarinic receptor. P08482. CHO-M1 cells, Fluo-4 calcium, ACh EC80 antagonist mode; stronger effect = lower value. B-score at 10 µM. actives 3.4% (n = 64,000);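 active = calcium fluorescence response, raw or row-and-column corrected B-score, differing from the plate sample mean either way at a set confidence level, mostly lower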
HER2 expr 66K – Her2 kinase expression inhibition. SKBR-3 HER2 protein level, AlphaScreen, 18-24 h; stronger effect = lower value. HER2 level % of control, % at 10 µM. actives 0.69% (n = 65,000);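 active = HER2 level under 5% of the carrier-only control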;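 also: 100% = DMSO carrier and 0% = 500 nM PU-H71 HSP90 inhibitor; lower value means stronger loss of Her2 protein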
Cdc25B block – inhibitors of human Cdc25B phosphatase; P30305; recombinant Cdc25B, OMFP fluorescence Ex485/Em525; inhibition, %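 (compounds tested at 10 µM final in the well)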; actives 0.1% (n = 65,000); in the data active = inhibition above about 50%
Target sequence (P30305 whole entry, looked up): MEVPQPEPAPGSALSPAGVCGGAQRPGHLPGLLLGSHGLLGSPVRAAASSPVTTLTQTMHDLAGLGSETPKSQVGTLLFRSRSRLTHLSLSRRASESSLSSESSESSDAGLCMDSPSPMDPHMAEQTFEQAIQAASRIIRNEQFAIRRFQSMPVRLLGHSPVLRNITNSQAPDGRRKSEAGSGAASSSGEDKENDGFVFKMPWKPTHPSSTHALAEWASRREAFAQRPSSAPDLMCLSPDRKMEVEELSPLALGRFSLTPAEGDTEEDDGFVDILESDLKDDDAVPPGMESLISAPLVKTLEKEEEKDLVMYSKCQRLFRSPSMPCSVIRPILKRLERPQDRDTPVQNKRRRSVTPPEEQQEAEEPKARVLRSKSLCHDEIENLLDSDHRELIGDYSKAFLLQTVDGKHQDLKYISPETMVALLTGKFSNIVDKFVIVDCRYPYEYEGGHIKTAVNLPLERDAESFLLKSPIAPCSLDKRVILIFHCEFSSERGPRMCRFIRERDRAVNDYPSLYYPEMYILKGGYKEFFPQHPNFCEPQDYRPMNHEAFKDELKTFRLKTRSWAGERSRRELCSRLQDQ
HEK293 NFkB inh – lowers PMA/ionomycin-induced NF-kB signal in HEK293 cells; HEK-293 NF-kB luciferase reporter, luminescence; AID 465; inhibition, % at 3 µM; actives 0.21% (n = 62,000);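 active = inhibition above the mean of all tested compounds plus 3 SD, cut at about 40% in these data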;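 also: 0% = stimulated DMSO wells and 100% = 10 µM reference inhibitor 5653914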
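Reagent: PMA plus ionomycin mix as NF-kB-activating stimulus. Assay system: NF-kB luciferase reporter HEK-293 cells. Technique: luminescence from luciferase substrate reagent. Incubation: 1 h compound pre-incubation, 16 h PMA/ionomycin at 37 °C. Benchmarks: DMSO only as uninhibited control, 10 µM reference inhibitor as full inhibition. Repeats: tested once.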
DUSP1 inh – human dual specificity phosphatase 1 inhibition; inhibition, %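 (compounds tested at a single concentration somewhere between 10 and 100 µM)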; recombinant MKP-1, OMFP hydrolysis fluorescence; actives 0.15% (n = 65,000); P28562; AID 374;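 active = inhibition above about 50%, limit read from the data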;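 also: 0% = DMSO max control wells and 100% = wells with enzyme stopped by NaOH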
M1 agonist – agonists of M1 muscarinic receptor; CHO-M1 cells, Fluo-4 calcium fluorescence, agonist mode; stronger effect = higher value; B-score at 10 µM; actives 3% (n = 64,000); AID 626;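 active = fluorescence rise, raw or as B-score row- and column-corrected plate score, outside the 99.7% band of its plate's samples, either direction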
Active calls of the source: *. This is a sample that favours compounds with a hit; in the whole collection about 6.8% have one here.

For CC1CCN(c2nc3ccccc3nc2C(C#N)C(=O)OC2CCCCC2)CC1 (configuration not stated) the results were M1 antagonist 1.5*, HER2 expr 66K 108, Cdc25B block 4, HEK293 NFkB inh 10, DUSP1 inh 0 and M1 agonist 3.2.
`O=C1CC(N2CCN(C3CCc4ccccc4C3)CC2)C(=O)N1c1ccccc1` (configuration not stated) gave M1 antagonist -2.9, HER2 expr 66K 50, Cdc25B block 0, HEK293 NFkB inh 7, DUSP1 inh -1 and M1 agonist -0.76.
Screening COc1ccc([C@@H]2[C@H]3CN(C(C)=O)CC=C3C(C#N)=C(N)C2(C#N)C#N)c2ccccc12 returned M1 antagonist -0.88, HER2 expr 66K -0.8*, Cdc25B block 5, HEK293 NFkB inh 25, DUSP1 inh 15 and M1 agonist 0.76.
`COc1ccccc1CNC(=O)N[C@@H](Cc1ccccc1)C(=O)O` gave M1 antagonist 0.34, HER2 expr 66K 104, Cdc25B block 1, HEK293 NFkB inh 7, DUSP1 inh -7 and M1 agonist 0.91.
`COc1ccccc1-c1nn2c(-c3ccccc3Cl)nnc2s1` gave M1 antagonist -0.57, HER2 expr 66K 91, Cdc25B block -7, HEK293 NFkB inh 18, DUSP1 inh -10 and M1 agonist -2*.
`CCC(C(=O)N1CCc2ccccc2C1)n1nc(C)n2c(cc3occc32)c1=O` (configuration not stated) gave M1 antagonist -0.3, HER2 expr 66K 88, Cdc25B block -12, HEK293 NFkB inh 14, DUSP1 inh -9 and M1 agonist 0.095.
Cc1onc(-c2ccccc2)c1C(=O)Nc1ccc2c(c1)OCCO2 was read as M1 antagonist 0.017, HER2 expr 66K 189, Cdc25B block -12, HEK293 NFkB inh 13, DUSP1 inh 4 and M1 agonist -0.068.
OCCCc1nc2n(n1)C(c1ccccc1)C=C(c1ccc(F)cc1)N2 (configuration not stated) was read as M1 antagonist 0.15, HER2 expr 66K -30*, Cdc25B block 10, HEK293 NFkB inh 12, DUSP1 inh -7 and M1 agonist 2.3.
For CCCCN(CCCC)CCn1cnc2c([nH]c3ccc(OC)cc32)c1=O the results were M1 antagonist 0.12, HER2 expr 66K 94, Cdc25B block -3, HEK293 NFkB inh 7, DUSP1 inh 0 and M1 agonist 0.51.
Screening CS(=O)(=O)c1nc(-c2ccccc2)cc(C(F)(F)F)n1 returned M1 antagonist -0.0034, HER2 expr 66K -24*, Cdc25B block -8, HEK293 NFkB inh -4, DUSP1 inh 0 and M1 agonist 0.026.
COc1cccc(-n2c(SCC(=O)OC(C)C)nnc2-c2cccnc2)c1 was read as M1 antagonist 2.7*, HER2 expr 66K 108, Cdc25B block -2, HEK293 NFkB inh 20, DUSP1 inh -7 and M1 agonist 0.76.
Screening COCCn1c(SCC(=O)NCC2CCCO2)nc2c(c1=O)SC(C)C2 (configuration not stated) returned M1 antagonist 0.11, HER2 expr 66K 107, Cdc25B block -11, HEK293 NFkB inh 11, DUSP1 inh -5 and M1 agonist 0.03.
Screening CC(C)(C)OC(=O)NCCCCCc1nnc(SCC(=O)Nc2cccc(Cl)c2)o1 returned M1 antagonist -0.77, HER2 expr 66K 208, Cdc25B block 0, HEK293 NFkB inh -1, DUSP1 inh -1 and M1 agonist 3.5.
For O=C(C1CC1c1ccccc1)N1CCOCC1 (configuration not stated) the results were HER2 expr 66K 97, Cdc25B block 0, HEK293 NFkB inh 15 and DUSP1 inh -1.
For CCc1c(C)c(C#N)c2nc3ccccc3n2c1N(C)C the results were M1 antagonist 2.3*, HER2 expr 66K 83, Cdc25B block 3, HEK293 NFkB inh 17, DUSP1 inh -21 and M1 agonist 1.1.
For COc1ccc(S(=O)(=O)NCC2CCC(C(=O)N3CCC4(CC3)OCCO4)CC2)cc1 (configuration not stated) the results were M1 antagonist 0.052, HER2 expr 66K 92, Cdc25B block -9, HEK293 NFkB inh 10, DUSP1 inh 8 and M1 agonist -0.85.
